What was measured:
K562 [1] = test: Induction of apoptosis in human K562 cells after 48 hrs by annexinV and propidium iodide staining based flow cytometry; type: functional, cell-based; conditions: K562, 48 h
In short: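 After 48 h drug exposure, 1×10^6 cells were washed in PBS and spun at 200×g for 5 min. They were stained with FITC-annexin V plus propidium iodide for 15 min at 20 °C and annexin V-positive cells counted by flow cytometry. Apoptosis was also scored morphologically with acridine orange/ethidium bromide, counting at least 300 cells. AC50 is the concentration inducing apoptosis in 50% of cells; mean ± SE from two to three experiments.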

K562 [2] = test: Cell cycle arrest in human K562 cells assessed as accumulation at S-phase at 2 uM for 24 hrs by propidium iodide staining based flow cytometry (reference value: 47.84%); type: functional
In short: (§1)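 K562 cells were exposed to compound for 24 h. They were then washed in ice-cold PBS and resuspended at 1×10^6/mL in a hypotonic solution of propidium iodide 50 µg/mL in 0.1% sodium citrate with 0.03% NP-40. After 30 min, DNA content was read by flow cytometry as single-parameter histograms and cell cycle phase distribution (%) was modelled.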

K562 [3] = test: Cell cycle arrest in human K562 cells assessed as accumulation at G2M-phase at 2 uM for 24 hrs by propidium iodide staining based flow cytometry (reference value: 12.89%); type: functional; in short: as §1
[4] = target: T1, Signal transducer and activator of transcription 5A (Homo sapiens) (UniProt P42229); test: Inhibition of STAT5 phosphorylation in human K562 cells at 2 uM after 24 hrs by flow cytometry (reference value: 315.56); type: cell-based
T1 sequence (whole entry): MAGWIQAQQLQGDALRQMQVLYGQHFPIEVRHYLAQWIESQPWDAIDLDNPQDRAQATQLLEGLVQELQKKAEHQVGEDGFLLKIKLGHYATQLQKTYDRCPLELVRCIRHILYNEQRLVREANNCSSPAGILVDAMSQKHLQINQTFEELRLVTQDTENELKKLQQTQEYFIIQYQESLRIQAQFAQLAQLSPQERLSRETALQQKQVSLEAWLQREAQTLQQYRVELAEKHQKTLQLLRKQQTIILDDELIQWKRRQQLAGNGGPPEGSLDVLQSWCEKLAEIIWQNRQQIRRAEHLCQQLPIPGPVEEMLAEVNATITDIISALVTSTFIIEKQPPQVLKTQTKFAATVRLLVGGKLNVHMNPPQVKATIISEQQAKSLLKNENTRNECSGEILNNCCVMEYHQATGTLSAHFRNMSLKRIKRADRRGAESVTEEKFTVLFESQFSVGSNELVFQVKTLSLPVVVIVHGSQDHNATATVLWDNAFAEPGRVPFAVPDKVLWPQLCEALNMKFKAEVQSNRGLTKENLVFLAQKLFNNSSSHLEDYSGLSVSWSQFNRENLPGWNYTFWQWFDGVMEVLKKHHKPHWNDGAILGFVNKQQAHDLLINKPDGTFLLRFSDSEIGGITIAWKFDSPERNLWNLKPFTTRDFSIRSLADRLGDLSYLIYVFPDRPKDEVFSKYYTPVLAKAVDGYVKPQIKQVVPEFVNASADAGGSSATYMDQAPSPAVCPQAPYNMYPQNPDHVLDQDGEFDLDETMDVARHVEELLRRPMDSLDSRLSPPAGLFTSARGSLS
In short: (§2)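 After 24 h exposure, about 1×10^6 K562 cells were PBS-washed and fixed/permeabilised for 20 min at 4 °C. They were then stained for 30 min at 4 °C with PE-conjugated anti-pSTAT5 monoclonal antibody, with an isotype antibody as control. Median fluorescence was read by flow cytometry and compared with untreated cells stained for pSTAT5.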

K562 [5] = test: Antiproliferative activity against human K562 cells after 48 hrs by trypan blue dye exclusion assay; type: functional, cell-based; conditions: K562, 48 h
K562 [6] = test: Cell cycle arrest in human K562 cells assessed as accumulation at G1 phase at 2 uM for 24 hrs by propidium iodide staining based flow cytometry (reference value: 39.27%); type: functional; in short: as §1
Bos taurus = organism: Bos taurus; test: Inhibition of [3H]colchicine binding to bovine tubulin at 5 uM by DEAE-cellulose filter method
In short: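 Reaction mixtures contained 1 µM tubulin, 5 µM [3H]colchicine and 5 µM test compound. Result is given as % inhibition of colchicine binding ± SD.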

Tubulin = Tubulin (Bos taurus, UniProt Q6B856+Q862L2+Q862F3); test: Inhibition of bovine brain tubulin polymerization by spectrophotometry
In short: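 Bovine brain tubulin (10 µM) was pre-incubated with varying compound concentrations in glutamate buffer at 30 °C, then cooled to 0 °C. GTP was added ([…] final) and the mixture warmed to 30 °C. Assembly was followed by turbidity at 350 nm.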

K562 [7] = test: Cell cycle arrest in human K562 cells assessed as accumulation at G1 phase at 1 uM for 24 hrs by propidium iodide staining based flow cytometry (reference value: 39.27%); type: functional; in short: as §1
K562 [8] = test: Cell cycle arrest in human K562 cells assessed as accumulation at S-phase at 1 uM for 24 hrs by propidium iodide staining based flow cytometry (reference value: 47.84%); type: functional; in short: as §1
K562 [9] = test: Cell cycle arrest in human K562 cells assessed as accumulation at G2M-phase at 1 uM for 24 hrs by propidium iodide staining based flow cytometry (reference value: 12.89%); type: functional; in short: as §1
[10] = target: T1, Signal transducer and activator of transcription 5A (Homo sapiens); test: Inhibition of STAT5 phosphorylation in human K562 cells at 1 uM after 24 hrs by flow cytometry (reference value: 315.56); type: cell-based; in short: as §2
[11] = target: T1, Signal transducer and activator of transcription 5A (Homo sapiens); test: Inhibition of STAT5 phosphorylation in human K562 cells at 3 uM after 24 hrs by flow cytometry (reference value: 315.56); type: cell-based; in short: as §2
K562 [12] = test: Cell cycle arrest in human K562 cells assessed as accumulation at S-phase at 3 uM for 24 hrs by propidium iodide staining based flow cytometry (reference value: 47.84%); type: functional
In short: (§3)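 K562 cells in RPMI 1640 with 10% FCS, penicillin/streptomycin and L-glutamine, 5% CO2, 37 °C; exposed 24 h. Cells washed in ice-cold PBS, resuspended at 1×10^6/mL in hypotonic solution of propidium iodide 50 µg/mL in 0.1% sodium citrate plus 0.03% nonidet P-40 for 30 min. DNA content read as single-parameter flow cytometry histograms; phase distribution modelled.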

[13] = target: T1, Signal transducer and activator of transcription 5A (Homo sapiens); test: Inhibition of STAT5 phosphorylation in human K562 cells at 3 uM after 24 hrs by flow cytometry relative to control; type: cell-based; in short: as §2
K562 [14] = test: Cell cycle arrest in human K562 cells assessed as accumulation at G2M-phase at 3 uM for 24 hrs by propidium iodide staining based flow cytometry (reference value: 12.89%); type: functional; in short: as §3
K562 [15] = test: Cell cycle arrest in human K562 cells assessed as accumulation at G1 phase at 3 uM for 24 hrs by propidium iodide staining based flow cytometry (reference value: 39.27%); type: functional; in short: as §3
[16] = target: T1, Signal transducer and activator of transcription 5A (Homo sapiens); test: Inhibition of STAT5 phosphorylation in human K562 cells at 2 uM after 24 hrs by flow cytometry relative to control; type: cell-based
In short: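 K562 cells were exposed for 24 h. About 1×10^6 cells were fixed and permeabilized for 20 min at 4 °C, then stained for 30 min at 4 °C with PE-conjugated anti-pSTAT5 monoclonal antibody; an isotype IgG1 antibody served as the background control. Median fluorescence was read by flow cytometry and compared with untreated cells stained for pSTAT5.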

Compound	AC50 (K562 [1])	Activity (K562 [2])	Activity (K562 [3])	Flu intensity [4]	IC50 (K562 [5])	Activity (K562 [6])	other results
COc1cc(C(=O)c2cc3cc(NC(=O)CI)ccc3s2)cc(OC)c1OC	4.2 µM	54.92%	12.12%	279	0.8 µM	32.96%	–
COc1cc(C(=O)c2cc3c(NC(=O)CI)cccc3o2)cc(OC)c1OC	4.5 µM	53.09%	16.24%	272	0.8 µM	33.67%	–
COc1cc(C(=O)c2cc3cccc(NC(=O)CI)c3o2)cc(OC)c1OC	> 50 µM	–	–	–	> 50 µM	–	–
COc1cc(C(=O)c2oc3ccc(NC(=O)CI)cc3c2C)cc(OC)c1OC	26.8 µM	–	–	–	18 µM	–	–
COc1cc(C(=O)c2sc3ccccc3c2NC(=O)CI)cc(OC)c1OC	28 µM	–	–	–	18 µM	–	–
COc1cc(C(=O)c2c(NC(=O)CI)c3cccc(OC)c3n2C)cc(OC)c1OC	4.6 µM	19.55%	2.81%	58.2	0.8 µM	77.64%	inhibition (Bos taurus): 38%; IC50 (Tubulin): 2 µM
COc1cc(C(=O)c2sc3c(C)cccc3c2NC(=O)CI)cc(OC)c1OC	2.8 µM	–	–	–	0.4 µM	–	Activity (K562 [7]): 79.88%; inhibition (Bos taurus): 65%; Activity (K562 [8]): 17.13%; Activity (K562 [9]): 2.99%; IC50 (Tubulin): 1.1 µM; Flu intensity [10]: 45.2
COc1ccc(C(=O)c2oc3ccccc3c2NC(=O)CI)cc1OC	48 µM	–	–	–	22 µM	–	–
COc1cc(C(=O)c2[nH]c3ccccc3c2NC(=O)CI)cc(OC)c1OC	2.4 µM	–	–	–	0.5 µM	–	Flu intensity [11]: 222; Activity (K562 [12]): 57.79%; inhibition [13]: 30%; Activity (K562 [14]): 9.39%; Activity (K562 [15]): 31.82%
COc1cc2oc(C(=O)c3cc(OC)c(OC)c(OC)c3)cc2cc1NC(=O)CI	2 µM	52.26%	4.41%	225	0.4 µM	43.33%	inhibition [16]: 29%
COc1cc(C(=O)c2c(NC(=O)CI)c3ccccc3n2C)cc(OC)c1OC	8.2 µM	–	–	–	4.3 µM	–	–

— ChEMBL document CHEMBL3745692, “Novel iodoacetamido benzoheterocyclic derivatives with potent antileukemic activity are inhibitors of STAT5 phosphorylation” (Eur J Med Chem, 2016)
